Laboratory results from ChEMBL document CHEMBL4613251, “Meliponamycins: Antimicrobials from Stingless Bee-Associated Streptomyces sp” (J Nat Prod, 2020).
Each block holds one compound with its values, some of them ahead of it.

Experiments:
THP-1 = experiment: Cytotoxicity against human THP1 cells assessed as reduction in cell viability after 120 hrs by alamar blue assay; type: cell-based; conditions: THP-1, 120 h
Method in brief: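 THP-1 cells were seeded at 2 × 10^4/well in RPMI-1640 + 10% FCS with 20 ng/mL PMA and differentiated for 72 h (37 °C, 5% CO2). Serial 2-fold dilutions from 10 mM DMSO stocks were added for 120 h. Alamar Blue was then added for 3 h, and fluorescence was read at ex 536 / em 588 nm as % of untreated control. n = 2 biological replicates; doxorubicin control.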

Paenibacillus larvae = experiment: Antibacterial activity against Paenibacillus larvae ATCC 9545 assessed as reduction in microbial growth by CLSI based broth microdilution method; type: functional
Method in brief: (§1)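 MIC by broth microdilution following CLSI guidelines; strains propagated in ISP-2 medium. Compounds added from a 0.125 mg/mL DMSO stock, highest final concentration 6.9 μg/mL, then serial 2-fold dilutions with DMSO diluted alongside. Tetracycline served as positive control for both strains.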

Staphylococcus aureus = experiment: Antibacterial activity against Staphylococcus aureus INCAS0039 assessed as reduction in microbial growth by CLSI based broth microdilution method; type: functional; method in brief: as §1
Leishmania infantum = experiment: Antileishmanial activity against intracellular amastigote stage of Leishmania infantum MHOM/MA/67/ITMAP-263 infected in THP1 cells after 120 hrs by giemsa-staining based inverted microscopic mehod; type: functional, organism-based; conditions: MHOM/MA/67/ITMAP-263, THP-1, 120 h
Method in brief: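 THP-1 monocytes seeded at 2 × 10^4/well and differentiated to macrophages with 20 ng/mL PMA for 72 h (37 °C, 5% CO2). They were then infected with late-stage promastigotes (2 × 10^5/well; promastigotes grown in M199 + 10% FCS, 28 °C). Extracellular parasites were removed after 24 h, and 2-fold serial dilutions from 10 mM DMSO stocks were added for 120 h. Cells were methanol-fixed and Giemsa-stained, and amastigotes per macrophage were counted microscopically as % of untreated control. IC50 from a variable-slope fit; n = 2 biological replicates; miltefosine control.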

Structure (SMILES): COc1cccc2c1C(=O)c1c(O)c3c(c(O)c1C2=O)C[C@@](O)(C(=O)CO)C[C@@H]3O[C@H]1C[C@H](N)[C@H](O)[C@H](C)O1 [DOXORUBICIN]
IC50 (THP-1): 1800 nM

MIC (Staphylococcus aureus): 0.05 µg/mL
Structure (SMILES): CN(C)[C@@H]1C(O)=C(C(N)=O)C(=O)[C@@]2(O)C(O)=C3C(=O)c4c(O)cccc4[C@@](C)(O)[C@H]3C[C@@H]12 [TETRACYCLINE]
MIC (Paenibacillus larvae): 7.76 µM

IC50 (Leishmania infantum): 2400 nM
Structure (SMILES): CCCCCCCCCCCCCCCCOP(=O)([O-])OCC[N+](C)(C)C [MILTEFOSINE]
